Bioassay records deposited in PubChem BioAssay by The Scripps Research Institute Molecular Screening Center.
The list is not random: actives were taken first. Their share in the collection is about 1.6%.
UHRF1 binding: blocks human UHRF1 binding to methylated DNA. Q96T88. AID 687016. UHRF1 binding to methylated oligo, TR-FRET. actives 0.75% (n = 370,000). inhibition, % at 4.4 µM; in the data active = inhibition above about 21%;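 also: UHRF1 SRA domain binding a hemimethylated CpG hairpin DNA probe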
TDP2 inh: TDP2 (human) inhibition, absorbance primary screen; O95551; recombinant TDP2, T5PNP hydrolysis, p-nitrophenol absorbance 415 nm; inhibition, % at 12.8 µM; actives 0.34% (n = 370,000); AID 720702;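 active = inhibition above the mean of all tested compounds plus 3 SD, set per campaign, cut at about 25% in these data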
Target sequence (O95551 whole entry, looked up): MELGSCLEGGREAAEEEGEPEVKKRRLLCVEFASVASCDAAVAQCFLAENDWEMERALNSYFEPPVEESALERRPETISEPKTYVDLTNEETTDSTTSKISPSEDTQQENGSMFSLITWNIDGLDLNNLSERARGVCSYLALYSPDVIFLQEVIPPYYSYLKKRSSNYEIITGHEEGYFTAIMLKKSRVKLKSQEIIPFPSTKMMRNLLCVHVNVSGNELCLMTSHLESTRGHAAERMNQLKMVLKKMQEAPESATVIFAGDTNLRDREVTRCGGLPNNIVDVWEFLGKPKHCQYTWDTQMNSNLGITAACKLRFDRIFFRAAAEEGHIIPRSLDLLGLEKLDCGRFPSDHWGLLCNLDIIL
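System: recombinant human TDP2 / Amount: 120 nM TDP2 per well / Also added: 5 mM T5PNP chromogenic substrate / Doses: 12.8 µM single point, 1% DMSO / Incubation: 2 h at 37 °C / Detection: p-Nitrophenol epi absorbance / Evaluation: % inhibition relative to enzyme-containing and enzyme-free wells / Repeats: singlicate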
MBD2 inh: MBD2-methylated oligo binding inhibition; actives 0.31% (n = 370,000); TR-FRET, MBD2 binding to methylated oligonucleotide; inhibition, % at 4.4 µM; in the data active = inhibition above about 13%
LEDGF integ inh: blocks HIV-1 LEDGF/p75-dependent DNA integration; actives 0.64% (n = 370,000); TR-FRET IN-LEDGF/p75 DNA integration, Eu/Cy5; inhibition, % at 3.7 µM;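 active = inhibition above the screen-wide mean plus 3 SD, cut at about 13% in these data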;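 also: signal is the Cy5 over europium emission ratio at 671 and 618 nm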
Large screens that a line does not name were inactive.

CC(C)N(Cc1ccccc1)C(=O)/C=C/c1ccccc1[N+](=O)[O-]	UHRF1 binding 28.2
COCCNC(=O)CN(C(=O)Cn1nnc2ccccc21)c1ccc(F)c(Cl)c1	UHRF1 binding 81
COc1cccc(OC)c1C(=O)Oc1ccc2c(c1)O/C(=C\c1ccncc1)C2=O	UHRF1 binding 37
CC(C)CNC1CS(=O)(=O)CC1O (configuration not stated)	UHRF1 binding 21.9
COc1ccc(OC)c(NC(=O)c2ccccc2N(Cc2ccccc2)C(=O)C(C)Cl)c1 (configuration not stated)	none
COC(=O)[C@]1(C)N[C@H](CN(C)C(=O)Nc2ccc(F)cc2)[C@@H]2C(=O)N(C)C(=O)[C@@H]21	none
COc1ccc(C(=O)NCCC(C)C)cc1S(=O)(=O)N1CCOCC1	none
CCCC(C)NC(=O)Cc1ccc(S(=O)(=O)N2CCOCC2)s1 (configuration not stated)	none
N/C(Cc1ccc(Cl)cc1Cl)=N\OC(=O)Cc1cccs1	UHRF1 binding 58
Cc1cc(C(=O)NP(=O)(N2CCOCC2)N2CCOCC2)c(C)n1-c1ccc(Br)cc1	UHRF1 binding 21
CCCCOc1ccc(Nc2cc(Cl)ccc2C(=O)O)cn1	UHRF1 binding 22
COC(=O)c1cc2c(-c3ccccc3)c(C)c3ccccn3c-2c1C(=O)OC	none
CCOc1ccc(-n2c(SCC(=O)Nc3cccc4ccccc34)nnc2-c2ccncc2)cc1	none
CN(C(=O)CCn1nnc(-c2cccs2)n1)C1CCCCC1	none
Cc1nn(-c2ccccc2)c(Cl)c1C1C(C#N)=C(N)Oc2n[nH]c(C)c21 (configuration not stated)	none
N#Cc1ccc(/C=C/C(=O)c2ccc3c(c2)OCO3)cc1	UHRF1 binding 26
CCCN(C(=O)c1cccc(-n2cccc2)c1)c1c(N)n(Cc2ccccc2)c(=O)[nH]c1=O	UHRF1 binding 26
C[C@@H]1COc2cc(N3CCCC3)ccc2S(=O)(=O)N1	UHRF1 binding 21.3
O=C1C(=Cc2cn(-c3ccccc3)nc2-c2ccc(OCc3ccccc3F)cc2)SC(=S)N1CCS(=O)(=O)O	UHRF1 binding 58
CCCCc1c(-c2ccccc2OC)ncn1Cc1ccc(C(C)(C)C)cc1	UHRF1 binding 27.6
Cc1ccccc1CN1CCCCC(NC(=O)Nc2cccc(F)c2)C1=O (configuration not stated)	none
CCOc1ccc(N2C(=O)c3cccnc3C2=O)cc1	none
CC(=O)C(C(C)=O)c1c(Cl)c(O)c(O)c2c(C(=O)c3ccccc3)coc12	LEDGF integ inh 51.0
COC(=O)CCCCC1SCC2NC(=O)NC21O (configuration not stated)	LEDGF integ inh 41
O=C(Nc1nnc(-c2ccc(F)cc2)s1)C1CCN(S(=O)(=O)c2ccc(Cl)cc2)CC1	none
O=C(c1cccc(C(F)(F)F)c1)c1c[nH]c(C(=O)NCC2CCCO2)c1 (configuration not stated)	UHRF1 binding 24
NS(=O)(=O)c1ccc(N/C=C\C(=O)c2ccc3ccccc3c2)cc1	UHRF1 binding 22
COc1ccc(NC(=O)CN(C)C(=O)c2cc(-c3ccncc3)nc3ccccc23)cc1	none
N#CCc1ccc(OC[C@@H](O)CN2CCC(C(O)(c3ccccc3)c3ccccc3)CC2)cc1	none
C#CCN(Cc1ccco1)C(=O)c1nnc2c3ccccc3n(S(=O)(=O)c3ccc(C)cc3)c2n1	none
O=C(CSc1nnc(-c2cccnc2)n1-c1ccc(Cl)cc1)Nc1cccc2ccccc12	none
c1coc(-c2nc3ccccc3nc2-c2ccco2)c1	UHRF1 binding 53.1, TDP2 inh 27.8, LEDGF integ inh 47.6
CCCCn1c(N)c(N(CCOC)C(=O)c2ccc(C)o2)c(=O)[nH]c1=O	UHRF1 binding 22
COC(=O)c1ccc2nc(-c3ccccc3)c(Cc3ccccc3C(F)(F)F)n2c1	none
COC(=O)c1ccc2nc(-c3ccc(OC)c(OC)c3)c(Cc3ccccc3OC)n2c1	UHRF1 binding 23
CC(=O)c1nn(-c2ccc(Cl)cc2)cc1C(=O)c1ccc(C)cc1	UHRF1 binding 26.4
O=C(Nc1ccc(OC(F)(F)F)cc1)Nc1c(-c2ccc(C(F)(F)F)cc2)nc2ncccn12	none
Fc1cccc(Cl)c1CNC(c1ccccc1)c1ccccc1	UHRF1 binding 58
Nc1ccn([C@@H]2O[C@H](C(=O)N3CCN(C(=O)N4CCCCC4)CC3)[C@@H](O)[C@H]2O)c(=O)n1	none
CN(C)NC(=S)NC(=O)C12CC3CC(CC(C3)C1)C2	none
COCCNC(=O)C(=O)Nc1cc2c3c(c1)C(C)C(=O)N3CCC2 (configuration not stated)	none
C=C(C)Cn1c(N(CCO)Cc2ccccc2)nc2c1c(=O)[nH]c(=O)n2C	UHRF1 binding 84.4
CCCN1CCCc2cc(CN)ccc21	TDP2 inh 66, LEDGF integ inh 35
CCC(C)N(C(=O)COC(=O)CNC(=O)c1sc2ccccc2c1Cl)C1CCS(=O)(=O)C1 (configuration not stated)	UHRF1 binding 21
Nc1[nH]c(C(=O)c2ccccc2)c(-c2cccc3ccccc23)c1C(=O)c1c(-c2ccccc2)[nH]c2ccccc12	none
CN1C(=O)[C@@]2(O[C@H]3C=CC=CN3C3=C2C(=O)CCC3)c2cc([N+](=O)[O-])ccc21	none
CC(C)(C)OC(=O)N1CCC(CNC(=O)c2ccc(F)cc2F)CC1	UHRF1 binding 23
Cc1ccc(-c2csc(NC(=O)/C=C/c3ccco3)c2C(=O)O)cc1	UHRF1 binding 31
CCCn1c(N)c(N(CCOC)C(=O)c2ccc(N(C)S(=O)(=O)c3ccc(C)cc3)cc2)c(=O)[nH]c1=O	UHRF1 binding 96
O=C(CN1C(=O)CCSc2ccccc21)Nc1ccc(Cl)cc1	none
COC(=O)c1cc(Br)c(=O)n(-c2ccccn2)c1	UHRF1 binding 37.2
O=C(/C=C/c1cccc(Br)c1)N1CCN(c2cccc(C(F)(F)F)c2)CC1	UHRF1 binding 24
CC1(C(=O)NCc2ccccc2)Cc2c(-c3ccc(C(N)=O)cc3)ccnc2O1 (configuration not stated)	none
Cc1nn(C)c(Cl)c1NC(=O)OCc1ccc(Cl)cc1Cl	UHRF1 binding 53.1
COc1ccc(CNCC#Cc2ccccc2)cc1	none
CC(=O)NC(Cc1ccc(F)cc1)C(=O)NC1CCN(C(=O)Nc2cccc(C)c2)CC1 (configuration not stated)	none
Fc1ccc(Cn2nnnc2CN2CCN(C3CCCCC3)CC2)cc1	UHRF1 binding 48
O=C(Nc1ccccc1C(F)(F)F)OC1CCC12CCC(c1ccccc1)CC2 (configuration not stated)	none
